Calls of active or inactive are those of the source.
Experiments:
[1] = target: T1, Free fatty acid receptor 4 (Homo sapiens) (UniProt Q5NUL3); test: Agonist activity at human FFAR4 expressed in CHO cells assessed as beta-arrestin recruitment at 10 uM after 90 mins by beta-galactosidase complementation assay; format: cell-based
T1 sequence (whole entry): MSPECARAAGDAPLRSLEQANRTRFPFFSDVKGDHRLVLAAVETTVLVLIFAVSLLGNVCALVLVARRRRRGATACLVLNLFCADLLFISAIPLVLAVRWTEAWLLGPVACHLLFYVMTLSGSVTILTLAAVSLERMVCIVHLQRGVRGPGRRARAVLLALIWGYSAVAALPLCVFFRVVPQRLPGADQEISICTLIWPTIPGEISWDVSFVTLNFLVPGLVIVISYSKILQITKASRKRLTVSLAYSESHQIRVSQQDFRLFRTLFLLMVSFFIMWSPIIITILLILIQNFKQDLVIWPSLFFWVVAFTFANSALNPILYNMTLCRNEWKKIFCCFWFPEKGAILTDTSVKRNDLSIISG
In short: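 Human FFAR4 in CHO β-galactosidase complementation cells, 30,000 per well, serum-free F12 ~4 h before assay; final DMSO 1 %, compounds 10 µM. Agonist mode: 90 min with agonist, then detection 60 min rt dark; luminescence. 3–4 experiments in duplicate.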

[2] = target: T2, Free fatty acid receptor 1 (Homo sapiens, UniProt O14842); test: Antagonist activity at Gq protein coupled human FFAR1 expressed in human 1321N1 cells assessed as inhibition of TUG-424-induced intracellular calcium level preincubated for 30 mins followed by TUG-424 addition measured at 1.2 secs time interval by Fluo-4-AM dye based fluorescence assay; format: functional, cell-based
T2 sequence (O14842 whole entry): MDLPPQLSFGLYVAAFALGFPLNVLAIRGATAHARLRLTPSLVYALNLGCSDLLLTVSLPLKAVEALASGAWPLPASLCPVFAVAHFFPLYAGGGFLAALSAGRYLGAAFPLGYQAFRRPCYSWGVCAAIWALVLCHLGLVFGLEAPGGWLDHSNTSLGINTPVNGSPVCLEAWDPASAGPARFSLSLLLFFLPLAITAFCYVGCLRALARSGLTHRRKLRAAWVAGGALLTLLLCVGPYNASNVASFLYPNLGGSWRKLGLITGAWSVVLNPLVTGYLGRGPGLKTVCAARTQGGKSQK
In short: (§1)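 1321N1 astrocytoma cells retrovirally expressing human FFAR1, 50,000 per well, loaded 60 min at rt in dark with 3 µM Fluo-4-AM and 0.06 % Pluronic F-127 in HBSS. Compounds at 10 µM final; antagonist mode uses 30 min preincubation before TUG-424 (final 1 µM). Fluorescence at 520 nm (excitation 485 nm), 90 reads at 1.2 s intervals. Normalized to TUG-424 at 10 µM (agonist) or 1 µM (antagonist).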

[3] = target: T1, Free fatty acid receptor 4 (Homo sapiens); test: Antagonist activity at human FFAR4 expressed in CHO cells assessed as inhibition of TUG-89-induced beta-arrestin recruitment at 10 uM preincubated for 30 mins followed by TUG-89 addition measured after 90 mins by beta-galactosidase complementation assay; format: cell-based
[4] = target: T3, G-protein coupled receptor 84 (Homo sapiens, UniProt Q9NQS5); test: Agonist activity at Gi coupled human GPR84 expressed in CHO cells assessed as inhibition of forskolin-induced cAMP accumulation at 10 uM after 15 mins in presence of [3H]-cAMP by radiometric assay relative to decanoic acid; format: functional, cell-based
T3 sequence (Q9NQS5 whole entry): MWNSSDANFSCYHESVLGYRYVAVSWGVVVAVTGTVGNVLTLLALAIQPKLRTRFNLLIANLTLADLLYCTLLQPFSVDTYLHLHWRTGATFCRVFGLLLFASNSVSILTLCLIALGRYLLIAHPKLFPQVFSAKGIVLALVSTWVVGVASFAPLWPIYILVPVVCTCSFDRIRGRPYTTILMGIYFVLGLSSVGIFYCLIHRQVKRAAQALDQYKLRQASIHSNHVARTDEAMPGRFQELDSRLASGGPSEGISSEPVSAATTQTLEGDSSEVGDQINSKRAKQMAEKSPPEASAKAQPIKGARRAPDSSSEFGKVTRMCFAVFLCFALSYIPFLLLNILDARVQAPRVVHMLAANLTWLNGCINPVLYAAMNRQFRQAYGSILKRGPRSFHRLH
In short: (§2)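 Forskolin (10 µM) added with or without test compound for 15 min. Cells lysed in hot (90 °C) EDTA/Triton X-100 solution. cAMP measured radiometrically with bovine adrenal binding protein and [³H]cAMP, expressed as % of forskolin-alone response.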

[5] = target: T3, G-protein coupled receptor 84; test: Agonist activity at human GPR84 expressed in CHO cells assessed as beta-arrestin recruitment at 10 uM after 90 mins by beta-galactosidase complementation assay relative to embelin; format: cell-based
In short: (§3)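 CHO cells co-expressing human GPR84–β-galactosidase fragment and β-arrestin–complementary fragment, 20,000 per well. Compounds in DMSO (final ≤1 %) added for 90 min, then detection reagent for 60 min at rt; luminescence read. Three to five independent experiments in duplicate.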

[6] = target: T2, Free fatty acid receptor 1; test: Agonist activity at Gq protein coupled human FFAR1 expressed in human 1321N1 cells assessed as induction of intracellular calcium level at 10 uM measured at 1.2 secs time interval by Fluo-4-AM dye based fluorescence assay; format: functional, cell-based; in short: as §1
[7] = target: T3, G-protein coupled receptor 84; test: Agonist activity at human GPR84 expressed in CHO cells assessed as beta-arrestin recruitment after 90 mins by beta-galactosidase complementation assay; format: cell-based; in short: as §3
[8] = target: T3, G-protein coupled receptor 84; test: Antagonist activity at Gi coupled human GPR84 expressed in CHO cells assessed as inhibition of decanoic acid-induced receptor activation at 10 uM; format: cell-based
[9] = target: T3, G-protein coupled receptor 84; test: Agonist activity at Gi coupled human GPR84 expressed in CHO cells assessed as inhibition of forskolin-induced cAMP accumulation after 15 mins in presence of [3H]-cAMP by radiometric assay; format: functional, cell-based; in short: as §2
[10] = target: T3, G-protein coupled receptor 84; test: Positive allosteric modulation of Gi coupled human GPR84 expressed in CHO cells assessed as potentiation of decanoic acid-induced inhibition of forskolin-induced cAMP accumulation by measuring increase in fold shift in decanoic acid EC50 at 0.1 to 30 uM after 15 mins in presence of [3H]-cAMP by radiometric assay; format: functional, cell-based
[11] = target: G-protein coupled receptor 35 (Homo sapiens) (UniProt Q9HC97); test: Agonist activity at human GPR35 at 10 uM
Sequence of G-protein coupled receptor 35 (Homo sapiens) (Q9HC97 whole entry): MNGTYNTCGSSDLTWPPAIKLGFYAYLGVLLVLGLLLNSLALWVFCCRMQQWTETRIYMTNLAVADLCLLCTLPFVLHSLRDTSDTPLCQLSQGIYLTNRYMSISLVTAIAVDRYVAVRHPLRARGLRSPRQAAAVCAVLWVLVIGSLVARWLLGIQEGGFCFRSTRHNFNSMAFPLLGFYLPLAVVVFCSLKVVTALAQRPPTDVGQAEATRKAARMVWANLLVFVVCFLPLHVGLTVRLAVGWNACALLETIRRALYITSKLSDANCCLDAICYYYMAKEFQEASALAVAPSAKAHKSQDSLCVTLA

[12] = Stability of the compound in 0.01% ammonia solution at 100 uM at pH 9 up to 24 hrs by HPLC-MS analysis; format: physicochemical; settings: buffer, pH 9, 24 h
In short: (§4)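 Stock (2.5 mM in methanol/acetonitrile 1:1) diluted to 100 µM final in water, 0.01 % aqueous ammonia (pH 9), 1 mM NaOH (pH 11), or artificial gastric acid (pepsin, NaCl, HCl; pH 1.2). Incubated at 37 °C up to 24 h, sampled at intervals. Analysed by LC-ESI-MS on C18 at 25 °C with water/2 mM ammonium acetate–acetonitrile gradient.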

[13] = target: T3, G-protein coupled receptor 84; test: Ratio of EC50 for human GPR84 expressed in CHO cells assessed as beta-arrestin recruitment to EC50 for Gi coupled human GPR84 expressed in CHO cells assessed as inhibition of forskolin-induced cAMP accumulation; format: functional, cell-based
[14] = target: T4, Aryl hydrocarbon receptor (Homo sapiens, UniProt P35869); test: Activation of AhR in human HepG2 cells assessed as induction of CYP1A1 mRNA expression at 20 uM after 18 hrs by RT-PCR method; format: ADME, cell-based
T4 sequence (P35869 whole entry): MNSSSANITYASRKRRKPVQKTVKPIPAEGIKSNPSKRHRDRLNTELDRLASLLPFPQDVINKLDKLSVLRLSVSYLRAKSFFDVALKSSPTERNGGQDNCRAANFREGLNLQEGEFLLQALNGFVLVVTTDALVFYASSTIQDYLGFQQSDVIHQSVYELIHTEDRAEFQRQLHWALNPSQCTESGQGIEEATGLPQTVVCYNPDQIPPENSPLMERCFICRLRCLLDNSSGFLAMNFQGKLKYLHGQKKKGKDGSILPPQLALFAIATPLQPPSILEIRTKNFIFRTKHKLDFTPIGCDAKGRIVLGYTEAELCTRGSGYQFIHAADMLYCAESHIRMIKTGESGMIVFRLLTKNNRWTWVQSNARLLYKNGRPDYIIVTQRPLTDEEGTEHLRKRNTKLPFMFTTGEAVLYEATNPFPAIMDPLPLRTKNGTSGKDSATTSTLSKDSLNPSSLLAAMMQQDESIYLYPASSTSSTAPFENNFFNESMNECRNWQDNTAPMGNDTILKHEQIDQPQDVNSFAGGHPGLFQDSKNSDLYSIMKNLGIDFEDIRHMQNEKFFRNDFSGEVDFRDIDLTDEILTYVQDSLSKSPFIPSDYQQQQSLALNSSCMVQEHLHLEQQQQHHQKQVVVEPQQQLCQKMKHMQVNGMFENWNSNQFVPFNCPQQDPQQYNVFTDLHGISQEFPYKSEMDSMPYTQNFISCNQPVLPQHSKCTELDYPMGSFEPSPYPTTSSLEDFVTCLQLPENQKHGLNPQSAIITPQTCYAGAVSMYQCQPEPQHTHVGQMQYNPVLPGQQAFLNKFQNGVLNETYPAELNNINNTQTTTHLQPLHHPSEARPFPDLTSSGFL
In short: (§5)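 HepG2 cells (3x10^5 cells/ml) stimulated 18 h with 5 µM or 20 µM test compound or left untreated; 3-methylcholanthrene (10 µM) as positive control. RNA extracted for read-out; three independent experiments.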

[15] = Stability of the compound in water at 100 uM up to 24 hrs by HPLC-MS analysis; format: physicochemical; settings: buffer; in short: as §4
[16] = Stability of the compound in pH 1.2 artificial gastric fluid containing HCl, NaCl and pepsin assessed as parent compound remaining at 100 uM after 4 hrs by HPLC-MS analysis; in short: as §4
[17] = Stability of the compound in 1 mM sodium hydroxide solution at 100 uM at pH 11 up to 24 hrs by HPLC-MS analysis; format: physicochemical; settings: buffer, pH 11, 24 h; in short: as §4
CHO = test: Effect on forskolin-induced cAMP accumulation in CHO cells preincubated for 5 mins followed by forskolin addition measured after 15 mins in presence of [3H]-cAMP by radiometric assay; format: ADME, cell-based, Cricetulus griseus; settings: chinese hamster, 0.25 h
In short: as §2, with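 “CHO cells stably expressing human GPR84, or the parent non-transfected CHO line, incubated in HBSS (pH 7.4) at 37 °C with RO-20-1724 (final 40 µM). Forskolin” for “Forskolin”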

[18] = Stability of the compound in pH 1.2 artificial gastric fluid containing HCl, NaCl and pepsin at 100 uM up to 24 hrs by HPLC-MS analysis; in short: as §4
[19] = target: T4, Aryl hydrocarbon receptor; test: Activation of AhR in human HepG2 cells assessed as induction of CYP1A1 mRNA expression at 5 to 20 uM after 18 hrs by RT-PCR method; format: ADME, cell-based; in short: as §5
[20] = target: T4, Aryl hydrocarbon receptor; test: Activation of AhR in human HepG2 cells assessed as induction of CYP1A1 mRNA expression at 10 uM after 18 hrs by RT-PCR method; format: ADME, cell-based
In short: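 HepG2 cells seeded at 3x10^5 cells/ml were exposed to compound for 18 h alongside untreated cells and a 3-methylcholanthrene (10 µM) positive control. Total RNA was then extracted for transcript measurement. Three independent experiments were run.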

[21] = target: T3, G-protein coupled receptor 84; test: Agonist activity at Gi coupled human GPR84 expressed in CHO cells assessed as inhibition of forskolin-induced cAMP accumulation up to 100 uM preincubated for 5 mins followed by forskolin addition measured after 15 mins in presence of [3H]-cAMP by radiometric assay; format: functional, cell-based
In short: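 Concentration-response in CHO-hGPR84 cells. Compound preincubated 5 min, then forskolin 10 µM added for a further 15 min. Maximal forskolin-induced cAMP without agonist set as 100 %. […] Mean ± SEM of 3 independent experiments in duplicate.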

[22] = Stability of the compound in pH 1.2 artificial gastric fluid containing HCl, NaCl and pepsin assessed as parent compound remaining at 100 uM after 2 hrs by HPLC-MS analysis; in short: as §4
[23] = target: T4, Aryl hydrocarbon receptor; test: Activation of AhR in human HepG2 cells assessed as induction of CYP1A1 mRNA expression after 18 hrs by RT-PCR method; format: ADME, cell-based; in short: as §5
[24] = Stability of the compound in pH 1.2 artificial gastric fluid containing HCl, NaCl and pepsin assessed as parent compound remaining at 100 uM after 1 hr by HPLC-MS analysis; in short: as §4

Structure (SMILES) | Activity [1] | inhibition [3] | Emax [4] | Emax [5] | Activity [6] | EC50 [7] | EC50 [9] | Activity [11] | Stability [12] | Stability [15] | Stability [17] | inhibition [9] | Activity (CHO) | further results
CC(C)C(c1c[nH]c2ccccc12)c1c[nH]c2ccccc12 | inactive | inactive | 16% | 167% | inactive | 7.29 µM | > 10000 nM |  |  |  |  |  |  | EC50 [2]: 8.89 µM; inhibition [8]: inactive
CCC(c1c[nH]c2ccccc12)c1c[nH]c2ccccc12 | inactive | inactive | -24% | 67% | inactive | 2.97 µM | > 10000 nM | inactive |  |  |  |  |  | Activity [10]: inactive; inhibition [8]: inactive
Fc1ccc2[nH]cc(Cc3c[nH]c4ccc(F)cc34)c2c1 | inactive | inactive | 117% | 125% | inactive | 4.33 µM | 80 nM | inactive | Stable | Stable | Stable | Dose-dependent effect | Non-Toxic | Ratio EC50 [13]: 54; Activity [14]: Not Active; Stability [16]: 57%
Fc1cccc2c(Cc3c[nH]c4c(F)cccc34)c[nH]c12 | inactive | inactive | 129% | 99% | inactive | 6.07 µM | 113 nM |  | Stable | Stable | Stable |  |  | Stability [18]: Stable
Fc1cc(F)c2[nH]cc(Cc3c[nH]c4c(F)cc(F)cc34)c2c1 | inactive | inactive | 131% | 385% | inactive |  |  | inactive |  |  |  | Dose-dependent effect | Non-Toxic | Activity [19]: Not Active
Cc1ccc2cc3c(ccc4ccccc43)c3c2c1CC3 [3-METHYLCHOLANTHRENE] |  |  |  |  |  |  |  |  |  |  |  |  |  | Activity [20]: Active; inhibition [21]: inactive
c1ccc2c(Cc3c[nH]c4ccccc34)c[nH]c2c1 [ARUNDINE] | inactive | inactive | 125% | 60% | inactive |  |  | inactive | Stable | Stable | Stable | Dose-dependent effect | Non-Toxic | fold change (FC) [4]: 29; Stability [22]: 49%; Activity [23]: Dose-dependent effect; Stability [24]: 63%; Stability [16]: 35%
